Assay results from ChEMBL document CHEMBL1138485, “Discovery of inducible nitric oxide synthase (iNOS) inhibitor development candidate KD7332, part 1: Identification of a novel, potent, and selective series of quinolinone iNOS dimerization inhibitors that are orally active in rodent pain models” (J Med Chem, 2009).

Legend:
Format in all cases: cell-based
[1] = molecular target: Nitric oxide synthase, inducible (Homo sapiens, UniProt P35228); assay: Inhibition of human iNOS expressed in HEK293 cells assessed as NO production by transient transfection assay
Procedure, shortened: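 HEK293 cells grown to ~70% confluence in DMEM/10% FBS with pen/strep. Cells transiently transfected with 10 µg human or murine iNOS plasmid (Fugene 6), 4 h at 37 °C, 10% CO2. Trypsinized, plated at 5 × 10⁵ cells/mL and dosed at once; 1400W 100 µM final as positive control. After 18 h, NO read as DAN fluorescence (10 µg/mL, 20 min RT, then NaOH). EC50 from 3 runs, 10-point curves, n = 8/point.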

Nitric oxide synthase 3 = molecular target: T1, Nitric oxide synthase 3 (Homo sapiens, UniProt P29474); assay: Inhibition of human eNOS expressed in HEK293 cells assessed as NO production by transient transfection assay
T1 sequence (P29474 whole entry): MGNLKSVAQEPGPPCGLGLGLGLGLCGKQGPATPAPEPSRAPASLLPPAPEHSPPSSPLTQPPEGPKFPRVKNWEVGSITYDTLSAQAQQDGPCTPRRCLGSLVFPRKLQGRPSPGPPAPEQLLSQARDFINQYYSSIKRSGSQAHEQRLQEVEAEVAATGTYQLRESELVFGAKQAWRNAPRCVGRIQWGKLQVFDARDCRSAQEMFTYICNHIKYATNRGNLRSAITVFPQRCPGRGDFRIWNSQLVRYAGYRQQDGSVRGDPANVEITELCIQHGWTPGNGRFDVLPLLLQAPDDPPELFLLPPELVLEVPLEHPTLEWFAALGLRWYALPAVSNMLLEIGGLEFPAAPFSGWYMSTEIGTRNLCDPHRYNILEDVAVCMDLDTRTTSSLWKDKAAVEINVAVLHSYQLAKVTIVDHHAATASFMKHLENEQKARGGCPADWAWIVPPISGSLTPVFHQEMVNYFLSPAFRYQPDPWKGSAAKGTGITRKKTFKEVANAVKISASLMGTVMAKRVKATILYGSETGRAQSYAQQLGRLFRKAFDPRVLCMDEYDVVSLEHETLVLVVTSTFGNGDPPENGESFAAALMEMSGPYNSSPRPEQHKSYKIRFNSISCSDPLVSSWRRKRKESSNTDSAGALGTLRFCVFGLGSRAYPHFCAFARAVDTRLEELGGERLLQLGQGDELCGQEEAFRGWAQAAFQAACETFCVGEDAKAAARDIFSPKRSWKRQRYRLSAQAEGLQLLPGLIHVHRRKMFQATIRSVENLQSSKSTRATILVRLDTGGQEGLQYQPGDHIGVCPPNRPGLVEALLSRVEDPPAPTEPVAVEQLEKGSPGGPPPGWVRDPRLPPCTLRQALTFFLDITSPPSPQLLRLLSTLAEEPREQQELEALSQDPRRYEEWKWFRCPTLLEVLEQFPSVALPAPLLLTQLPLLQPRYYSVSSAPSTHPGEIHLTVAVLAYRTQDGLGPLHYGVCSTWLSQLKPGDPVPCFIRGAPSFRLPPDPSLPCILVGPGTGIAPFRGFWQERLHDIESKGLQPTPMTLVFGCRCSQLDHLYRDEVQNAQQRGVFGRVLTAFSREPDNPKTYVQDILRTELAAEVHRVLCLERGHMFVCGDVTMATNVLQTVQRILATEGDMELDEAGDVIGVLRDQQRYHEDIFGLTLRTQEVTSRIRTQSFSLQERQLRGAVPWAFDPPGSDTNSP
Procedure, shortened: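 HEK293 cells grown to ~70% confluence in DMEM/10% FBS with pen/strep, transfected with 15 µg human eNOS plasmid plus Fugene 6 (3:1 µL:µg), 4 h at 37 °C, 10% CO2. Cells replated at 5 × 10⁵/mL, compound added at once, 24 h incubation, then A23187 (83 nM final). After 18 h, NO read by DAN fluorescence.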

Nitric oxide synthase 1 [2] = molecular target: T2, Nitric oxide synthase 1 (Homo sapiens, UniProt P29475); assay: Inhibition of human nNOS expressed in HEK293 cells assessed as NO production by transient transfection assay
[3] = molecular target: T3, Nitric oxide synthase 3 (Homo sapiens) (UniProt P29474); assay: Inhibition of human eNOS expressed in HEK293 cells assessed as NO production at 100 uM by transient transfection assay relative to BBS-4
T3 sequence (whole entry): T1 sequence (P29474 whole entry)
Procedure, shortened: (§1)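 HEK293 cells transiently transfected with human eNOS (15 µg plasmid) or nNOS (10 µg plasmid), Fugene 6 at 3:1 µL:µg, 4 h at 37 °C, 10% CO2. Plated at 5 × 10⁵ cells/mL with compound; SEITU 100 µM final as positive control. After 24 h, activated with A23187 (83 nM final, eNOS) or ionomycin (30 µM final, nNOS). After 18 h more, NO read by DAN fluorescence. Inhibition is relative to the maximal inhibition by the control dimerization inhibitor. 3 runs, 10-point curves, n = 3/point.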

Nitric oxide synthase 1 [4] = molecular target: T2, Nitric oxide synthase 1; assay: Inhibition of human nNOS expressed in HEK293 cells assessed as NO production at 10 uM by transient transfection assay relative to BBS-4; procedure, shortened: as §1

T2 sequence (P29475 whole entry): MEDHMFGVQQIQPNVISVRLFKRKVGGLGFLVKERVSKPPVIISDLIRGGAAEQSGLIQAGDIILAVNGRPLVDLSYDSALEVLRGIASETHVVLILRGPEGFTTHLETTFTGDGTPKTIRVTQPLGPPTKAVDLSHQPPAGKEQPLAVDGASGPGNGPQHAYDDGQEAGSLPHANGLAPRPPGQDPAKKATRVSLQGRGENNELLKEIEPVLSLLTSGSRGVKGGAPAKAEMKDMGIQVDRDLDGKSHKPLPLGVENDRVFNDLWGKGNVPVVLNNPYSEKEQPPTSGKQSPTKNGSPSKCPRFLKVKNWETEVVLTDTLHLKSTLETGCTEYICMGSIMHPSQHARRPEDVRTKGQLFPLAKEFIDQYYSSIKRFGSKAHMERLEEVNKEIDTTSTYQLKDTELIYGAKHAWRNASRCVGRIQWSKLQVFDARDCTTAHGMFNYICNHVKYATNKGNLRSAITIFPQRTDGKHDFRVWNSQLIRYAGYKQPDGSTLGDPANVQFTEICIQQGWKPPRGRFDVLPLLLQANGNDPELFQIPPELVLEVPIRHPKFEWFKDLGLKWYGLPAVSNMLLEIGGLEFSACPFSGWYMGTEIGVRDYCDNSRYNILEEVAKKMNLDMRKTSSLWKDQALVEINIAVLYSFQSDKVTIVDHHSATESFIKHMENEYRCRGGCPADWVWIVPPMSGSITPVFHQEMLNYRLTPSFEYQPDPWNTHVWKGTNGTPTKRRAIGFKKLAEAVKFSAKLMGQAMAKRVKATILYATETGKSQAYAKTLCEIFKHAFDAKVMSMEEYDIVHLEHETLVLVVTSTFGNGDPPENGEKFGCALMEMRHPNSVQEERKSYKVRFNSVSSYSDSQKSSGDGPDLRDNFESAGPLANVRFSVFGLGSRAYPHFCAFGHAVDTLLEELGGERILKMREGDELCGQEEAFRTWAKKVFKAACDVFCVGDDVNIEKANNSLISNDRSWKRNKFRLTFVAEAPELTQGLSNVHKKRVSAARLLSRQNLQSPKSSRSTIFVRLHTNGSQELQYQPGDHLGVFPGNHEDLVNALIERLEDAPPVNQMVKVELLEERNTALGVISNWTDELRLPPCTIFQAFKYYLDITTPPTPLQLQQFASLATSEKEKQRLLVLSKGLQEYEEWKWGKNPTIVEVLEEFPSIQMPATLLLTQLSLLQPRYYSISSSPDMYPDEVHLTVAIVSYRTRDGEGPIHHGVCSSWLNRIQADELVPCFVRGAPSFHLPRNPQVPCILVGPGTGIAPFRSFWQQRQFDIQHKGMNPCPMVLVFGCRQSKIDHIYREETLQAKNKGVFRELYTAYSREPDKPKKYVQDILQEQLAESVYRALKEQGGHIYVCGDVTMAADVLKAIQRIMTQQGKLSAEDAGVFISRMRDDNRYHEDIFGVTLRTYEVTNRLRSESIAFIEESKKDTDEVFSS
Nitric oxide synthase, inducible, sequence (P35228 whole entry): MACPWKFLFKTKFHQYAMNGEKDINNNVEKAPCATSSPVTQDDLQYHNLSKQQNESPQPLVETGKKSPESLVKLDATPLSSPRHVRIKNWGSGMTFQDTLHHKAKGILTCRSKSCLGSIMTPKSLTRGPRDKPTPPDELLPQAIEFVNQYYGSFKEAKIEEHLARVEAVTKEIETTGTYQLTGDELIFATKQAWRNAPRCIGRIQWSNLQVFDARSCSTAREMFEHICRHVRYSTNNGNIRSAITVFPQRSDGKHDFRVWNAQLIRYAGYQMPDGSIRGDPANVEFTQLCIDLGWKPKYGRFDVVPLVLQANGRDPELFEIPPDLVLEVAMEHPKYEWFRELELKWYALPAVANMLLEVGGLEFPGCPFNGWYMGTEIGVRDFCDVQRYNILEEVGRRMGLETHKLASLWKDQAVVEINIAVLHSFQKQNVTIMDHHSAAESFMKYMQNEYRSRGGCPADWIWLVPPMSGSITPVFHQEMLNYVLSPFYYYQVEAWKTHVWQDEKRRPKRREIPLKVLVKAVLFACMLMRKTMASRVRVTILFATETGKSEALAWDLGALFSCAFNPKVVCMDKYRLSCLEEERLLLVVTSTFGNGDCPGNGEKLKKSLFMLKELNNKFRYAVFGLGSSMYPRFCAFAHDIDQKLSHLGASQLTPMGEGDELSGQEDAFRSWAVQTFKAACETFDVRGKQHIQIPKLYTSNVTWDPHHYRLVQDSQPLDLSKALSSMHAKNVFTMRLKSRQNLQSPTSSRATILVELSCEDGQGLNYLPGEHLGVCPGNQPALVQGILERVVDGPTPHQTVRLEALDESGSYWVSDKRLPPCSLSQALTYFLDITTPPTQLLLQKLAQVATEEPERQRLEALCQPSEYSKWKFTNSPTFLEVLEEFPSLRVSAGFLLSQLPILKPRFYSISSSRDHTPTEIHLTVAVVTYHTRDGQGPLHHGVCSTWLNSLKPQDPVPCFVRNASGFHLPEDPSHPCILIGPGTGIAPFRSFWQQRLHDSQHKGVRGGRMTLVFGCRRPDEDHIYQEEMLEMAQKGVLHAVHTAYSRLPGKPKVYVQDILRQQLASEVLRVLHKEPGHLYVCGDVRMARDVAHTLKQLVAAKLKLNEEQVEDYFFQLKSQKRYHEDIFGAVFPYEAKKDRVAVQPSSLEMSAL

| Compound | EC50 [1] | EC50 (Nitric oxide synthase 3) | EC50 (Nitric oxide synthase 1 [2]) | inhibition [3] | inhibition (Nitric oxide synthase 1 [4]) |
| --- | --- | --- | --- | --- | --- |
| O=C(C1CCCC1)N(Cc1cc(=O)[nH]c2c(F)cccc12)c1cccc(Cl)c1 | 770 nM | > 100000 nM | 10300 nM | < 50% |  |
| Cc1cnccc1C(=O)N(Cc1cc(=O)[nH]c2c(F)cccc12)c1cccc(Cl)c1 | 89 nM | 13000 nM | 2100 nM |  |  |
| Cc1ncsc1C(=O)N(Cc1cc(=O)[nH]c2ccccc12)c1ccccc1 | 500 nM | > 100000 nM | > 10000 nM | < 50% | < 50% |
| Cc1ncsc1C(=O)N(Cc1cc(=O)[nH]c2c1CCCC2)c1cccc(Cl)c1 | 1140 nM |  |  |  |  |
| Cc1ncsc1C(=O)N(Cc1cncc2c(F)c(F)ccc12)c1cccc(Cl)c1 | 200 nM | 37000 nM | > 10000 nM |  | < 50% |
| O=C(c1cncs1)N(Cc1cc(=O)[nH]c2c(F)cccc12)c1cccc(Cl)c1 | 53 nM | > 100000 nM |  | < 50% |  |
| O=C(c1ccco1)N(Cc1cc(=O)[nH]c2ccccc12)c1ccccc1 | 1300 nM | > 100000 nM | > 10000 nM | < 50% | < 50% |
| Cc1ncccc1C(=O)N(Cc1cc(=O)[nH]c2c(F)cccc12)c1cccc(Cl)c1 | 350 nM | > 100000 nM | 7900 nM | < 50% |  |
| Cc1cccnc1C(=O)N(Cc1cc(=O)[nH]c2c(F)cccc12)c1cccc(Cl)c1 | 420 nM | > 100000 nM | 4100 nM | < 50% |  |
| Cc1noc(C)c1C(=O)N(Cc1cc(=O)[nH]c2c(F)cccc12)c1cccc(Cl)c1 | 16 nM | 6800 nM | 500 nM |  |  |
| Cc1ccncc1C(=O)N(Cc1cc(=O)[nH]c2c(F)cccc12)c1cccc(Cl)c1 | 49 nM | 41000 nM | 2200 nM |  |  |
| O=C(c1ccco1)N(Cc1cc(=O)[nH]c2c(F)cccc12)c1ccccc1 | 1100 nM | > 100000 nM | > 10000 nM | < 50% | < 50% |

Results, then the compound that gave them:

| EC50 [1] | EC50 (Nitric oxide synthase 3) | EC50 (Nitric oxide synthase 1 [2]) | inhibition [3] | inhibition (Nitric oxide synthase 1 [4]) | Compound |
| --- | --- | --- | --- | --- | --- |
| 200 nM | > 100000 nM | > 10000 nM | < 50% | < 50% | Cc1ncsc1C(=O)N(Cc1cc(=O)[nH]c2c(F)cccc12)c1ccccc1 |
| 840 nM |  |  |  |  | Cc1ncsc1C(=O)N(Cc1cc(=O)oc2c(F)c(F)ccc12)c1cccc(Cl)c1 |
| 53 nM | 33000 nM | 3400 nM |  |  | Cc1ncsc1C(=O)N(Cc1cc(=O)[nH]c2cc(F)ccc12)c1cccc(Cl)c1 |
| 56 nM | > 100000 nM | 2700 nM | < 50% | 2.7% | Cc1ncsc1C(=O)N(Cc1cc(=O)[nH]c2c(F)cccc12)c1cccc(C#N)c1 |
| 500 nM | > 100000 nM | > 10000 nM | < 50% | < 50% | Cc1ncsc1C(=O)N(Cc1cc(=O)[nH]c2cccc(F)c12)c1cccc(Cl)c1 |
| 1300 nM | > 100000 nM | > 10000 nM | < 50% | < 50% | Cc1ncsc1C(=O)N(Cc1cc(=O)[nH]c2c(Cl)cccc12)c1cccc(Cl)c1 |
| 2000 nM |  |  |  |  | Cc1ncsc1C(=O)N(Cc1cc(=O)oc2c(F)cccc12)c1cccc(Cl)c1 |
| 240 nM | > 100000 nM | > 10000 nM | < 50% | < 50% | Cc1ncsc1C(=O)N(Cc1cc(=O)[nH]c2c(F)cccc12)c1ccc(Cl)cc1 |
| 100 nM | > 100000 nM | > 10000 nM | < 50% | < 50% | Cc1cccc(N(Cc2cc(=O)[nH]c3c(F)cccc23)C(=O)c2scnc2C)c1 |
| 300 nM | > 100000 nM | > 10000 nM | < 50% | < 50% | Cc1ncsc1C(=O)N(Cc1cc(=O)[nH]c2ccc(F)cc12)c1cccc(Cl)c1 |
| 990 nM | > 100000 nM | > 10000 nM | < 50% | < 50% | COc1cccc(N(Cc2cc(=O)[nH]c3c(F)cccc23)C(=O)c2scnc2C)c1 |
| 13000 nM | > 100000 nM | > 10000 nM | < 50% | < 50% | Cc1ncsc1C(=O)N(Cc1cc(=O)[nH]c2c(F)cccc12)c1ccccc1Cl |
| 760 nM |  |  |  |  | Cc1ncsc1C(=O)N(Cc1cncc2c(F)cccc12)c1cccc(Cl)c1 |
| 62 nM | 15000 nM |  |  |  | Cc1ncsc1C(=O)N(Cc1cc(=O)[nH]c2c(F)cccc12)c1cccc(F)c1 |
| 170 nM | > 100000 nM | > 10000 nM | < 50% | < 50% | Cc1ncsc1C(=O)N(Cc1cc(=O)[nH]c2ccccc12)c1cccc(Cl)c1 |
